Compound activity (PubChem)
In the library only some 1.7% were active in any assay of this set; here they are far more common.
SR-BI DiI-HDL act – enhances SR-BI lipid uptake from DiI-HDL | CHO ldlA[mSR-BI] cells, DiI-HDL uptake fluorescence, 3 h; 100 = double the neutral-control signal | 0.096% of 320,000 active | activation, % at 12.5 µM;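 active = mean replicate activation of at least 60% and every replicate at or above 60%; inconclusive = mean or all-replicate condition met, but not both; inactive = mean below 60% and not all replicates reaching 60%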
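Material – SR-BI-overexpressing, LDLR-lacking CHO cells · Medium – BSA-supplemented, HEPES-buffered Ham's F12, pH 7.4 · Doses – single concentration · Times – compound with DiI-HDL co-incubation, 3 h at 37 °C · Measured by – bottom-read fluorescence, 550/595 nm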
NTR1 ag – agonists of human neurotensin receptor NTR1; P30989; activation, % at 20 µM; 0.17% of 330,000 active; AID 493036; NTR1-U2OS beta-arrestin-GFP spot imaging, agonist mode;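 active = activation at or above 40% of the spot to cytoplasm intensity ratio, with at least 20 cells analyzed; inconclusive = wells under 20 cells, flagged as cytotoxic or low count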
V-ATPase pHluor – yeast V-ATPase proton transport regulation by pHLuorin. S. cerevisiae, pHLuorin cytosolic pH fluorescence. 0.37% of 350,000 active. AID 504577. response, % at 10 µM; in the data active = response mostly above about 7.3%, no sharp cut-off; inactive = mostly below about 5.4%; also: actives read high
CaV13 ICDI inh – Primary screen for inhibitors of IQ motif and Ca2+-dependent inactivation inhibitor domain binding in CACNA1D, Förster resonance energy transfer in living cells, …; inhibition, % at 12.3 µM; HEK cells, CFP/YFP FRET ICDI-IQ, plate reader, 10 min; percent FRET-ratio fall versus neutral wells; 0.098% of 340,000 active;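 active = mean replicate inhibition of at least 30% and at least 1% of replicates passing that level; inconclusive = only one of the two criteria is met; inactive = neither criterion is met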
SR-BI HDL uptake – inhibitors of mouse SR-BI mediated HDL lipid uptake; Q61009; ldlA[mSR-BI] CHO cells, DiI-HDL uptake fluorescence, 3 h; inhibition, % at 12.5 µM; 0.96% of 320,000 active; AID 488896;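 active = mean replicate inhibition of at least 70% and a set share of replicates each scoring 70 or more; inconclusive = meets just one of the two criteria; inactive = fails both criteria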
Target sequence (Q61009 whole entry, looked up): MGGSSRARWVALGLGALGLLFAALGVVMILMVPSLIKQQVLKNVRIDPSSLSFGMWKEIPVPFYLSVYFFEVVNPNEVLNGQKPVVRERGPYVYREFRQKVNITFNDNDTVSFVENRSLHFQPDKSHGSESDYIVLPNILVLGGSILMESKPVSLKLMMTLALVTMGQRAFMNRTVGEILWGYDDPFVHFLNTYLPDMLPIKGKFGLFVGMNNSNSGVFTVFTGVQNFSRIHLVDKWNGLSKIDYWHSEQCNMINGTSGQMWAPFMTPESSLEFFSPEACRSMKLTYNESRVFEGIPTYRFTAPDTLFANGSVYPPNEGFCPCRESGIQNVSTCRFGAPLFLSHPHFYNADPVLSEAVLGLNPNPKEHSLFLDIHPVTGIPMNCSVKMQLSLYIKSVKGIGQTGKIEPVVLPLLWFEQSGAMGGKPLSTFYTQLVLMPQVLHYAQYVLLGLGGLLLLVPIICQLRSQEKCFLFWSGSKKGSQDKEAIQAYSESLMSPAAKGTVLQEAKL
Vif inh – inhibitors of HIV Vif. HEK293T cells, Vif self-association by quenched fluorescence, imaging, 24 h. inhibition, % at 7.49 µM. 0.35% of 340,000 active; in the data active = inhibition above about 50%, passing the limit was not always enough; inconclusive = no clear call, values can overlap the other calls; inactive = below about 31%
Hits are given with their value; i = inactive; ? = inconclusive; nt = no result shown; + = active, no number; ! = not active in a repeat.

SMILES | SR-BI DiI-HDL act | NTR1 ag | V-ATPase pHluor | CaV13 ICDI inh | SR-BI HDL uptake | Vif inh
S=C(Nc1ccccc1Oc1ccccc1)Nc1cccc(Cl)c1Cl | i | nt | i | i | i | i
C#CCOc1ccccc1CNC1CCN(Cc2ccccc2)CC1 | i | i | i | i | i | i
NC(=O)c1c(NC(=O)C2COc3ccccc3O2)sc2c1CCN(Cc1ccccc1)C2 (stereo not given) | i | i | i | i | i | 110
CC(=O)Nc1ccc(NC(=O)C(C)OC(=O)/C=C/c2ccc3c(c2)OCO3)cc1 (stereo not given) | i | i | i | i | i | i
COc1cccc(/C=N/NC(=O)c2cc3c(OC)cccc3[nH]2)c1O | i | i | i | i | 103 | i
COc1ccccc1C(=O)Nc1ccc(Oc2nnc(-c3ccc(C)cc3)c3ccccc23)cc1 | i | i | i | i | 84 | i
COc1ccc(NC(=O)N2CCN(c3nc(-c4cccc(OC)c4)cs3)CC2)cc1 | i | i | i | i | 71 | i
CC1(C)CC(=O)C2=C(C1)OC1=C(C2)C(=O)CC(C)(C)C1 | i | i | 145.8 | i | i | i
Cc1ccc(/C=N/c2sc3c(c2C#N)CCC3)s1 | i | i | i | i | i | 53
O=C(c1cnn2c(C(F)(F)F)cc(-c3ccc(Br)cc3)nc12)N1CCOCC1 | i | nt | i | nt | i | i
O=C(C1CCN(c2nnc(-n3cccc3)s2)CC1)N1CCN(c2cccc(C(F)(F)F)c2)CC1 | i | i | i | nt | 72 | nt
CSc1cccc(NC(=O)/C=C/c2ccccc2)c1 | i | i | i | i | 72.8 | i
Cc1ccc(NNC(=O)Nc2ccc(Cl)cc2)nn1 | i | i | i | i | i | i
CCOc1ccc2nc(NCCCNC(=O)c3cc(OC)c(OC)c(OC)c3)c(C#N)cc2c1 | nt | i | i | + | nt | i
NC(=S)n1[nH]c(-c2ccc([N+](=O)[O-])cc2)c(N=Nc2ccc(Cl)cc2)c1=O | i | nt | i | nt | 103.8 | i
COC(=O)[C@]12C[C@H](CC(=O)N3CCCC3)C(=O)N(Cc3ccccc3)C1=C[C@H](C(C)C)O[C@@H]2C1CC1 | nt | nt | nt | i | nt | nt
COc1ccccc1C(=O)N/C(=C\c1cn(C)c2ccccc12)C(=O)NCCN1CCOCC1 | nt | nt | i | i | nt | i
COc1ccc(OC)c(C(C[N+](=O)[O-])c2c(C)cc3ccccn23)c1 (stereo not given) | i | 50 | i | i | i | i
Cc1cc(C(=O)N/N=C/c2cccc(OC(=O)c3cccc(Br)c3)c2)n[nH]1 | i | i | i | nt | i | i
CCc1ccc(C(C(=O)NCc2ccc(OC)cc2)N(CCOC)C(=O)Cc2cccs2)cc1 (stereo not given) | i | i | i | i | i | i
Cc1ccc(CNc2nc(Cl)c(C#N)s2)cc1 | i | i | 15.2 | i | i | nt
Cc1ccc(-n2nnnc2SCC(=O)c2c(N)n(C3CC3)c(=O)[nH]c2=O)cc1 | i | i | 747.8 | i | i | i
O=C(CCc1ccccc1)Nc1ccccc1 | i | i | i | i | i | 55
O=C1OC[C@H](Cc2ccc3c(c2)OCO3)/C1=C\c1ccc2c(c1)OCO2 | i | i | i | nt | i | i
O=C(Cc1c[nH]c2ccccc12)NNC(=O)c1ccccc1 | i | i | i | i | i | i
SMILES | SR-BI DiI-HDL act | NTR1 ag | V-ATPase pHluor | CaV13 ICDI inh | SR-BI HDL uptake | Vif inh
COc1ccc(-c2csc(NC(=S)NC(=O)/C=C/c3ccco3)n2)cc1OC | i | nt | i | i | 76 | nt
CC1=C(/C=C/C(C)=C/C=C/C(C)=C/C(=O)Nc2ccc(O)cc2)C(C)(C)CCC1 | i | i | i | i | 98 | 50!
Cc1cc(N(C)C(=O)c2ccc3c(c2)S(=O)(=O)c2cc(Cl)ccc2C3=O)c(C(F)(F)F)o1 | i | i | i | i | 74 | i
COc1cc(/C=C/C(=O)Nc2cccc(S(=O)(=O)N3CCOCC3)c2)ccc1OCC#N | i | i | i | i | 78 | i
CCCCc1nc2c(C)c(N)cnc2n1Cc1cccc([N+](=O)[O-])c1 | i | i | i | i | i | i
COc1ccccc1/C=C/C(=O)Nc1ccc2c(c1)CCC2 | i | i | i | i | 72 | i
Cc1c(Cl)c(=O)n2c(=O)c(Cl)c(C)n12 | i | i | i | + | i | i
COc1cc(/C=N/NC(=S)Nc2cccc(S(=O)(=O)N(C)C)c2)ccc1O | i | i | i | i | 71 | i
O=C(NCC1CCOCC1)C1Cc2c(-c3ccccc3Oc3ccccc3)ccnc2O1 (stereo not given) | nt | nt | nt | i | nt | i
CCCCNC(=O)CCn1c(=O)c2ccccc2n(CC(=O)NCCc2ccc(OC)c(OC)c2)c1=O | nt | i | i | i | nt | i
CCc1c(-c2ccccc2Br)ncn1CCc1ccccc1OC | nt | nt | nt | i | nt | nt
O=c1ccn([C@@H]2O[C@H](CNCc3ccccc3)[C@@H](O)[C@H]2O)c(=O)[nH]1 | nt | nt | nt | i | nt | i
O=C(/C=C/[C@H]1O[C@@H](n2cnc3c(NC(=O)c4ccccc4)ncnc32)[C@H](O)[C@@H]1O)N[C@@H](CO)Cc1c[nH]c2ccccc12 | nt | nt | nt | i | nt | nt
COc1ccc(NC(=O)/C(C#N)=C/c2c(C)nn(-c3ccc(F)cc3)c2Cl)cc1Cl | i | i | i | i | 71.4 | i
COc1ccc(N2C(=O)c3n[nH]c(C)c3C2c2ccccc2)cc1 (stereo not given) | nt | nt | nt | i | nt | nt
COc1ccc(NC(=O)/C(=C\c2ccc(OC)c(OC)c2)NC(=O)c2ccco2)cc1 | nt | i | i | i | i | i
COC(=O)C1=C(C)N(Cc2ccccc2C(F)(F)F)C(=NCc2ccc(OC)cc2)NC1c1ccccc1C(F)(F)F (stereo not given) | nt | nt | nt | i | nt | nt
O=C(Cc1ccccc1)Nc1ccc(NC(=O)c2ccccc2)c(Cl)c1 | i | i | i | i | i | i
Cc1cc(C)c(S(=O)(=O)Nc2ccc3c4c(cccc24)CC3)c(C)c1 | i | i | i | i | i | 56.8
Cn1c(SCCN2CCCCC2)nnc1-c1ccccc1Br | nt | i | i | i | nt | i
CN(C(=O)c1cccc(NC(=O)Cc2ccc(NC(=O)C3CCN(C(=O)c4ccccc4)CC3)cc2)c1)C1CCCC1 | i | nt | i | i | i | i
COc1ccc(C(=O)NNC(=S)NC(=O)c2cccc([N+](=O)[O-])c2)cc1 | i | i | i | i | i | i
COc1ccc(-c2[nH]ncc2CNCCCSC)cc1F | nt | i | 14.4 | i | nt | i
C=CCN1CC(=O)N2C(c3ccccc3)c3[nH]c4ccccc4c3C[C@H]2C1=O (stereo not given in full) | i | i | i | i | 78 | i
CC1(C(=O)O)CCC(C(N)=O)C1(C)C (stereo not given) | nt | i | i | i | nt | i
C=CCOc1ccccc1/C=N/NC(=O)c1ccc(Cl)cc1Cl | i | i | i | i | i | i
O=C(NCCc1ccccc1)c1ccc(NC(=O)C2CC2)cc1 | i | nt | i | i | i | i
COc1ccccc1-c1cnn2c(NC3CCCC3)cc(C)nc12 | i | i | i | i | 86 | nt
